Only some compounds are listed: those with a hit (about 2% of all), similar ones and a draw of the others.
ABCB6 inh MLPCN: blocks the human ABCB6 transporter; Q9NP58; K562-ABCB6 porphyrin accumulation, flow cytometry, 1 h; active compounds read low; fluorescence ratio to DMSO, % at 10 µM; actives 0.19% (n = 360,000);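 active = fluorescence ratio to DMSO below 75%, the collection mean minus 3 SD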;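 note: signal is porphyrin accumulated inside mitochondria; 100% equals median channel fluorescence of DMSO control wells; lower ratio means ABCB6 inhibition with less porphyrin fluorescence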
MT1-MMP act inh: MT1-MMP (human) activation inhibition; P50281; HT1080 RFP-PRO-GFP cells, GFP/RFP ratio fluorescence, overnight; percent of plate control window, DMSO zero; GFP/RFP ratio change, % at 20 µM; actives 0.061% (n = 360,000);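 active = GFP/RFP ratio change of at least 30% with cell ATP level not reduced by more than half and red fluorescence within 50% of control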
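Compound: 20 µM single dose, 1% DMSO / System: HT1080 RFP-PRO-GFP cells / Controls: DMSO and RFP-L50D-GFP cell wells / Read-out basis: GFP/RFP fluorescence ratio / Schedule: overnight compound exposure at 37 °C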
Granule exo inh: lytic granule exocytosis inhibition; TALL-104 LAMP-1 surface exposure, flow cytometry; cells stimulated with thapsigargin and PMA; actives 0.66% (n = 360,000); inhibition, % at 10 µM; AID 651702;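 active = inhibition above about 55%, limit read from the data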
FGF22 binding: binders of recombinant human FGF22 by thermal shift; Q9HCT0; SYPRO orange fluorescence; percent of sucrose octasulfate shift, DMSO zero; activity (Tm shift, normalised), % at 9.99 µM; actives 1.5% (n = 340,000); AID 651658;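 active = mean Tm shift, scaled 0 neutral to 100 positive control, at about 1.3% or above, every replicate too, limit read from the data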
VLA-4 inh: inhibition in a human VLA-4 binding assay. P13612. VLA-4 expressing cells, ligand binding flow cytometry. inhibition, % (about 7 µM as worked out from the volumes in the protocol). actives 0.2% (n = 330,000). AID 2557; in the data active = inhibition above about 50%
DAGLB inh: blocks human DAGLB lipase activity | inhibition, % at 5.17 µM | AID 504411 | actives 0.059% (n = 340,000) | HEK293T DAGLB membrane lysate, EnzChek fluorogenic substrate | Q8NCG7; in the data active = inhibition above about 34%;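 note: 0% = enzyme with vehicle and 100% = wells lacking enzyme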
Target sequence (Q8NCG7 whole entry, looked up): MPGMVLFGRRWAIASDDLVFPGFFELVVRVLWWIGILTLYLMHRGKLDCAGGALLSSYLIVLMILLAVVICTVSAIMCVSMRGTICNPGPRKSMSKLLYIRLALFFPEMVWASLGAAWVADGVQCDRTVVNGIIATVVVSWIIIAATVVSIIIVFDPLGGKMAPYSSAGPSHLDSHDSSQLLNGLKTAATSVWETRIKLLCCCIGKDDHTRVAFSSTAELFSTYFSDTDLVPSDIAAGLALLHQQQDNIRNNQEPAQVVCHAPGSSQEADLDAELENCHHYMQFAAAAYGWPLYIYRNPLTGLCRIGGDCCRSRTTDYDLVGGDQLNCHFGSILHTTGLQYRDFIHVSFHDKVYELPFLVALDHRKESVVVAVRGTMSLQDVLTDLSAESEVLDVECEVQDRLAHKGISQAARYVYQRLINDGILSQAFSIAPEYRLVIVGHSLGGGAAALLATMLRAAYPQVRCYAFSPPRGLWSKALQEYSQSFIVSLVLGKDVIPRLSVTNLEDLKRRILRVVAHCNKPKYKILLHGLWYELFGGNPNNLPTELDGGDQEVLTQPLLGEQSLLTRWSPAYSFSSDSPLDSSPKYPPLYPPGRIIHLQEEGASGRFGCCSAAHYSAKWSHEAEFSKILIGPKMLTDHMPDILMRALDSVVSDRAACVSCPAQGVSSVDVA
An asterisk follows results filed as active; · = not tested or not shown.

SMILES | ABCB6 inh MLPCN | MT1-MMP act inh | Granule exo inh | FGF22 binding | VLA-4 inh | DAGLB inh
Cc1ccc(S(=O)(=O)N(C)C[C@H]2Oc3ccc(NC(=O)Nc4ccc(C(F)(F)F)cc4)cc3C(=O)N([C@H](C)CO)C[C@H]2C)cc1 | · | · | · | 2.7* | · | ·
CC1(C)OC2OC(C(=O)N/N=C/c3ccccc3F)C3OC(C)(C)OC3C2O1 (centres undefined) | 101 | -1 | -5 | 44* | -1 | 0
CC(C)(C)[S@@](=O)N1Cc2cc(C(=O)N3CCc4ccccc4C3)nc(-c3cccc(-c4ccncc4)c3)c2[C@H]1CCO | · | · | · | 0 | · | ·
C[C@H](CO)N1C[C@H](C)[C@@H](CN(C)Cc2ccc(C(=O)O)cc2)Oc2ccc(NC(=O)C3CCCCC3)cc2C1=O | · | · | · | 0 | · | ·
CC(=O)OCC(=O)Nc1ccc(Br)c(C)c1 | 97 | 17 | -8 | 43* | 7 | -1
Cc1noc(C)c1NC(=O)Nc1ccc2c(c1)C(=O)N([C@H](C)CO)C[C@@H](C)[C@H](CN(C)Cc1ccc(Cl)c(Cl)c1)O2 | · | · | · | 1 | · | ·
COc1cccc(-n2c(SCC(=O)NC3CC3)nc3ccccc3c2=O)c1 | 96 | -13 | -2 | 43* | · | -2
Cc1ccc(S(=O)(=O)N(C)C[C@@H]2OCCCC[C@@H](C)Oc3ccc(NC(=O)c4ccccc4)cc3C(=O)N([C@@H](C)CO)C[C@H]2C)cc1 | · | · | · | 0 | · | ·
COc1cccc(NC(=O)N2C[C@H](O)COC[C@H]3O[C@@H](CC(=O)N(C)C)CC[C@@H]32)c1 | · | · | · | 0 | · | ·
Cn1c(=O)c([N+](=O)[O-])c(Cl)c2ccccc21 | 105 | 10 | 71* | 0 | · | 1
COc1ccc(CCNc2nc(=S)[nH]c3cc(OC)c(OC)cc23)cc1OC | 100 | -6 | 13 | 43* | 2 | 1
COc1ccc(N(CC(=O)NCc2ccco2)S(=O)(=O)c2ccccc2)cc1 | 102 | 1 | -8 | 43* | -4 | -2
Cn1c(=O)c2c(nc(NCCNC(=O)c3ccco3)n2Cc2ccc(F)cc2)n(C)c1=O | 96 | -1 | -11 | 1.8* | -10 | -1
COCCNC(=O)C[C@@H]1C[C@@H]2c3cc(NC(=O)Nc4ccccc4F)ccc3O[C@@H]2[C@H](CO)O1 | · | · | · | 0 | · | ·
O=C(CN1CC(=O)Nc2ccccc21)Nc1ccc(F)c(F)c1 | 104 | -3 | -4 | 43* | -64 | 0
O=C(NCCc1c[nH]c2ccccc12)c1ccc(Br)o1 | 98 | -1 | -6 | 2.3* | 2 | 2
N/C(=N\OC(=O)COc1cc(Cl)c(Cl)cc1Cl)c1ccncc1 | · | · | · | 43* | 11 | ·
O=C(CN1CCCCC1)NC(=O)NC1CCCC1 | 95 | -1 | -4 | 43* | 7 | 0
O=C(CSc1ccc(Cl)cc1)NCc1ccncc1 | 99 | -2 | -7 | 43* | 2 | -2
C[C@H]1CCCCO[C@@H](CN(C)S(=O)(=O)c2ccc(F)cc2)[C@@H](C)CN([C@@H](C)CO)C(=O)c2cc(NC(=O)Nc3ccccc3)ccc2O1 | · | · | · | 0 | · | ·
Cc1ccc(NC(=S)Nc2cccc3cnccc23)cc1C | 102 | -3 | 56* | 0 | -6 | -3
C=CC[C@@]1(C(=O)NCCCOC)N=C(c2ccc(OCCCO)cc2)O[C@@H]1c1ccccc1 | · | · | · | 0 | · | ·
CC(=O)N1[C@@H](CO)[C@H](c2ccccc2)[C@@H]1CN(CC(C)C)C(=O)c1ccccn1 | · | · | · | 0 | · | ·
Cc1ccc(C2CC(c3cccs3)=NN2C(=O)c2ccco2)o1 (centres undefined) | 98 | -4 | 0 | 44* | 1 | 2
C[C@@H]1CCCCO[C@@H](CN(C)CC2CCCCC2)[C@H](C)CN([C@H](C)CO)C(=O)c2cc(NC(=O)Nc3cccc4ccccc34)ccc2O1 | · | · | · | 1.3* | · | ·
SMILES | ABCB6 inh MLPCN | MT1-MMP act inh | Granule exo inh | FGF22 binding | VLA-4 inh | DAGLB inh
O=C(NCCOc1nc(N2CCCCC2)nc(N2CCCCC2)n1)Nc1ccccc1 | 97 | -5 | -6 | 44* | 10 | 0
COc1ccc(Nc2ccc(OC)cc2)cc1 | 111 | 38* | 10 | 0 | 2 | ·
O=C(CCC(=O)N1CCN(S(=O)(=O)c2ccc(Cl)cc2)CC1)Nc1ccc(Cl)cc1Cl | 99 | 4 | -16 | 43* | 7 | 2
Cc1cc(=O)oc2c3c(cc(OCC(=O)N[C@@H](C)C(=O)O)c12)OC(C)(C)CC3 | 101 | -1 | 2 | 0 | -7 | -2
NS(=O)(=O)c1cccc(NC(=O)CSc2n[nH]c(-c3ccccc3Br)n2)c1 | 92 | 6 | -4 | 1.9* | · | -3
CCC(=O)N1CC2(C1)[C@H](c1ccccc1)[C@@H](CO)N2CCC(F)(F)F | · | · | · | 0 | · | ·
CO[C@@H]1CN(C)C(=O)c2ccc(NC(=O)C3CC3)cc2OC[C@H](C)N(C(=O)c2ccccc2)C[C@H]1C | · | · | · | 0 | · | ·
Cn1c(=O)c2c(nc(Sc3ncnn3CC(=O)NC(C)(C)C)n2C)n(C)c1=O | 98 | 0 | -8 | 43* | 8 | -3
CCOc1ccc(/C=N/NC(=O)c2nnn(-c3nonc3N)c2-c2ccc(OCC)cc2)cc1 | 99 | 0 | 3 | 1 | 8 | -3
COc1cccc(CN2CCC3(CC2)CN(S(C)(=O)=O)[C@@H](CO)c2[nH]c4cc(OC)ccc4c23)c1 | · | · | · | 0 | · | ·
COc1cc(CNCCCN2CCOCC2)ccc1OCC(=O)NC(C)(C)C | 93 | 13 | 0 | 44* | 8 | 1
CCOC(=O)N1CCN(C(=O)CNC(=O)Cn2cnc3ccccc3c2=O)CC1 | 113 | 2 | -2 | 44* | 1 | 2
Cc1ccccc1NC(=S)NC12CN3CN(CN(C3)C1)C2 | 98 | -1 | -3 | 44* | 4 | 0
Cc1noc(C)c1S(=O)(=O)Nc1ccc2c(c1)C(=O)N([C@@H](C)CO)C[C@H](C)[C@@H](CN(C)C(=O)c1ccncc1)OCCCC[C@H](C)O2 | · | · | · | 0 | · | ·
O=C1/C(=C/c2cccc([N+](=O)[O-])c2)CCc2ccccc21 | 99 | -1 | 2 | · | 6 | -7
O=C(C[C@@H]1CC[C@@H]2[C@H](COC[C@H](O)CN2S(=O)(=O)c2cccc(Cl)c2)O1)Nc1ccc(-c2ccccc2)cc1 | · | · | · | 0 | · | ·
COCCOC(=O)N1C(=O)[C@@]2(c3cc(C#CCCO)ccc31)[C@H](C(=O)NC[C@H](O)c1ccccc1)[C@H]1C(=O)O[C@H](c3ccccc3)[C@H](c3ccccc3)N1[C@@H]2c1ccc(O)cc1 | · | · | · | 0 | · | ·
CC1(C(=O)NS(=O)(=O)c2cccc(C#N)c2)CCN1C(=O)C1(c2ccc(Cl)cc2)CC1 (centres undefined) | 93 | -1 | -3 | 0 | · | ·
CN(C)c1ccc(N=Cc2nc(-c3ccccc3)oc2OC(=O)c2ccccc2)cc1 | 95 | 2 | -3 | · | 14 | 0
Cc1[nH]c2ccccc2c1/C=N\NC(=O)c1ccccc1Cl | 96 | 1 | -2 | 43* | · | 3
CC(C)(C)NC(=O)NC(=O)CN1CCCCC1 | 94 | -2 | -2 | 43* | 9 | -1
O=C(Nc1ccccc1)c1nnsc1S(=O)c1ccc(Cl)cc1 (centres undefined) | 101 | -7 | 60* | · | 14 | -4

Source: PubChem BioAssay
